Test [1] in a line: HUVEC growth inhibition – cell-based, human, primary screen (AID 575).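 Also: 100% = median of untreated cell wells with 0.1% DMSO on each plate.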 As to conditions: HUVEC proliferation, CellTiter-Glo luminescence, 72 h; at 10 µM; stronger effect = lower value. The method in brief: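 Test system – primary HUVEC, no more than 12 passages · Dosing – one dose, 10 µM final, 0.1% DMSO · Times – 72 h treatment at 37 °C · Measured by – ATP-based CellTiter-Glo luminescent read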
In general terms: Cellular ATP, detected with luciferase, serves as a proxy for viable cell number.

A short description of test [2]: H69AR cell proliferation blockers – human, duplicate replicates, primary screen (AID 580;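 active = viability at or under a set limit in both replicates, limit being median viability minus 3 SD, cut at about 48% in these data, passing the limit was not always enough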;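 also: 100% = mean luminescence of untreated wells and 0% = no signal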). As to conditions: H69AR lung tumor cells viability, ATP luminescence, 72 h; at 10 µM; stronger effect = lower value.
Test [3] in a line: MRP1 drug-resistance reversers in H69AR cells – cell-based, doxorubicin co-treatment, pilot screen (AID 601;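 active = viability loss from added drug above about 55%, and viability with drug at most 40%, in both replicates, limit read from the data, passing the limit was not always enough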). Particulars: CellTiter-Glo, 72 h, at 10 µM; for differential viability (reversal): stronger effect = higher value.
Test [4] can be described thus: yeast transport mutant growth inhibition pilot in 384-well plates, post-Golgi transport modulator project (AID 636; in the data active = inhibition above about 31%). As to conditions: absorbance 615 nm, about 18 h, stronger effect = higher value.
A short description of test [5]: growth suppression of yeast trafficking mutant, preliminary HTS, modulators of trafficking downstream of Golgi apparatus project, 1536-format plate, OD 615 nm (AID 637; in the data active = inhibition above about 30%). As to conditions: yeast transport mutant growth, absorbance 615 nm, 18 h; stronger effect = higher value.
Where [6] appears, read: H69AR cells + 2 uM doxorubicin, measured here: viability with 2 uM doxorubicin, stronger effect = lower value.
Setting [7] is: H69AR cells, compound alone cytotoxicity.

Active and inactive are the calls of the source.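 The calls were made as follows, unless noted: active = viability at or below 30% in both replicate assays; inconclusive = viability at or below 30% in just one of the two assays; inactive = the rest.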

Usually viability stands for a read-out of living cells in per cent, often relative to untreated cells. The inhibition is the drop in the measured response relative to a control, in per cent.

With `Cc1nnc(NC2CCCCC2)[nH]c1=O`, the viability in test [1] is 87.5% (inactive); in test [2] it was 87.1% (inactive); in test [3] (setting [6]), 80.3%; in test [3] (setting [7]) it was 87.1%. For the same molecule, in test [3] (H69AR cells + 2 uM doxorubicin), the differential viability (reversal) was 6.85% (inactive). Besides, the inhibition is -5.19% (inactive) in test [4] and 3.02% (inactive) in test [5].

For the molecule `C=CCn1c(Br)nc2c1c(=O)[nH]c(=O)n2C`, the viability is 97.7% (inactive) in test [1], 85.1% (inactive) in test [2], 78.7% in test [3] (setting [6]) and 85.1% in test [3] (setting [7]). In addition, the differential viability (reversal) in test [3] (H69AR cells + 2 uM doxorubicin) is 6.37% (inactive). The inhibition is -6.93% (inactive) in test [4] and 3.33% (inactive) in test [5].

For `CCOc1ccc(C2/C(=C(/O)c3ccccc3)C(=O)C(=O)N2CCCN(C)C)cc1OC` (stereo not drawn), the viability in test [1] is 111% (inactive); in test [2], 100% (inactive); in test [3] (setting [6]), 92.9%; in test [3] (setting [7]), 100%. In addition, in test [3] (H69AR cells + 2 uM doxorubicin), the differential viability (reversal) was 7.23% (inactive). Besides, the values for the inhibition in test [4] and in test [5] were -2.63% (inactive) and 6.19% (inactive), respectively.

Take `COc1ccc(OC)c(Nc2ncnc3c2cnn3-c2ccccc2)c1`: the viability is 99.3% (inactive) in test [1], 90.5% (inactive) in test [2], 88.5% in test [3] (setting [6]) and 90.5% in test [3] (setting [7]). In addition, the differential viability (reversal) in test [3] (H69AR cells + 2 uM doxorubicin) is 1.97% (inactive). Besides, the inhibition in test [4] is -4.67% (inactive); in test [5], -5.87% (inactive).

With `CC(=O)Nc1ccc(N2CCN(Cc3ccccc3F)CC2)cc1`, the viability in test [1] was 88.8% (inactive); in test [2] it was 92.5% (inactive); in test [3] (setting [6]), 83.8%; in test [3] (setting [7]) it was 92.5%. The differential viability (reversal) in test [3] (H69AR cells + 2 uM doxorubicin) is 8.67% (inactive). Further, the inhibition is -0.91% (inactive) in test [4] and 1.11% (inactive) in test [5].

Turning to `Cc1nc(C)c(C(=O)C2=C(O)C(=O)N(CCCn3ccnc3)C2c2ccccc2)s1` (stereo not drawn), the viability in test [1] is 94.5% (inactive); in test [2] it was 95% (inactive); in test [3] (setting [6]), 94.1%; in test [3] (setting [7]) it was 95%. For the same molecule, in test [3] (H69AR cells + 2 uM doxorubicin), the differential viability (reversal) was 0.995% (inactive). For the same molecule, the inhibition is -0.13% (inactive) in test [4] and -2.54% (inactive) in test [5].

On to `Cn1c(=O)[nH]c(=O)c2c1nc(NC1CCCCC1)n2CC(=O)NC1CCCCC1`, for which the viability was 99.5% (inactive) in test [1], 94.7% (inactive) in test [2], 80.1% in test [3] (setting [6]) and 94.7% in test [3] (setting [7]). Moreover, the differential viability (reversal) in test [3] (H69AR cells + 2 uM doxorubicin) was 14.6% (inactive). For the same molecule, the inhibition in test [4] is -7.6% (inactive); in test [5], 5.87% (inactive).

For the molecule `S=c1[nH]nc(COc2ccccc2)n1C1CCCCC1`, the viability in test [1] is 89.5% (inactive); in test [2], 81.6% (inactive); in test [3] (setting [6]) it was 59.2%; in test [3] (setting [7]), 81.6%. For the same molecule, the differential viability (reversal) in test [3] (H69AR cells + 2 uM doxorubicin) is 22.4% (inactive). The values for the inhibition in test [4] and in test [5] were -0.39% (inactive) and 6.35% (inactive), respectively.

In the case of `CC(OC1=CC(=O)CCC1)C(=O)c1ccccc1` (stereo not drawn), the viability in test [1] was 102% (inactive); in test [2], 108% (inactive); in test [3] (setting [6]), 89.8%; in test [3] (setting [7]), 108%. Further, in test [3] (H69AR cells + 2 uM doxorubicin), the differential viability (reversal) was 18% (inactive). The inhibition is -2.6% (inactive) in test [4] and -0.48% (inactive) in test [5].

Take `Cc1ccccc1OCCn1c(=O)oc2ccccc21`: the viability in test [1] was 82.3% (inactive); in test [2] it was 91.5% (inactive); in test [3] (setting [6]) it was 74.7%; in test [3] (setting [7]), 91.5%. The differential viability (reversal) in test [3] (H69AR cells + 2 uM doxorubicin) was 16.8% (inactive). The inhibition in test [4] was -5.07% (inactive); in test [5] it was 2.38% (inactive).

Consider `CCOC(=O)c1ccc(NC(=O)Nc2ccn(C)n2)cc1`, for which the viability was 101% (inactive) in test [1], 91.2% (inactive) in test [2], 86.7% in test [3] (setting [6]) and 91.2% in test [3] (setting [7]). Besides, the differential viability (reversal) in test [3] (H69AR cells + 2 uM doxorubicin) is 4.49% (inactive). For the same molecule, the inhibition was -6.27% (inactive) in test [4] and 1.75% (inactive) in test [5].

Consider `O=C1CC(c2ccccc2)CC(O)=C1C=NCCCN1CCOCC1` (stereo not drawn), for which the viability in test [1] was 100% (inactive); in test [2], 100% (inactive); in test [3] (setting [6]), 95%; in test [3] (setting [7]), 100%. In addition, in test [3] (H69AR cells + 2 uM doxorubicin), the differential viability (reversal) is 5.34% (inactive). The inhibition in test [4] was -1.05% (inactive); in test [5], -3.49% (inactive).

Turning to `O=C(c1ccccc1)N1CCN(Cc2ccccc2Br)CC1`, the viability in test [1] was 105% (inactive); in test [2] it was 92.3% (inactive); in test [3] (setting [6]) it was 89.4%; in test [3] (setting [7]) it was 92.3%. The differential viability (reversal) in test [3] (H69AR cells + 2 uM doxorubicin) is 2.89% (inactive). For the same molecule, the inhibition was -4.53% (inactive) in test [4] and -4.6% (inactive) in test [5].

As to `Cc1cc(NC(=O)C2CCCC2)nc2c1c(=O)oc1ccccc12`, the viability in test [1] was 60.3% (inactive); in test [2], 62.8% (inactive); in test [3] (setting [6]), 87.8%; in test [3] (setting [7]), 62.8%. Further, the differential viability (reversal) in test [3] (H69AR cells + 2 uM doxorubicin) was -24.9% (inactive). For the same molecule, the values for the inhibition in test [4] and in test [5] were -5.45% (inactive) and 3.49% (inactive), respectively.

Turning to `COc1ccc(N(CC(=O)Nc2ccccc2SC)S(C)(=O)=O)cc1OC`, the viability in test [1] was 113% (inactive); in test [2] it was 98.2% (inactive); in test [3] (setting [6]), 90.7%; in test [3] (setting [7]) it was 98.2%. Moreover, the differential viability (reversal) in test [3] (H69AR cells + 2 uM doxorubicin) was 7.5% (inactive). For the same molecule, the inhibition in test [4] was -2.63% (inactive); in test [5], 1.75% (inactive).

Consider `COc1ccc2oc(C)c(C(=O)Cn3ccnc3)c2c1`, for which the viability in test [1] is 92.8% (inactive); in test [2], 87.8% (inactive); in test [3] (setting [6]), 90.1%; in test [3] (setting [7]) it was 87.8%. For the same molecule, the differential viability (reversal) in test [3] (H69AR cells + 2 uM doxorubicin) was -2.3% (inactive). The inhibition is 1.69% (inactive) in test [4] and 24.8% (inactive) in test [5].

For `CC(=O)Nc1ccc(S(=O)(=O)N2CCSC2c2ccccc2)cc1` (stereo not drawn), the viability in test [1] was 99.6% (inactive); in test [2], 91.5% (inactive); in test [3] (setting [6]) it was 86.4%; in test [3] (setting [7]), 91.5%. Further, the differential viability (reversal) in test [3] (H69AR cells + 2 uM doxorubicin) is 5.05% (inactive). The results for the inhibition in test [4] and in test [5] were -1.82% (inactive) and 0.32% (inactive), respectively.

Consider `CC(C)OC(=O)CSc1nnc(-c2ccc(O)cc2)n1Cc1ccccc1`, for which the viability was 109% (inactive) in test [1], 80.8% (inactive) in test [2], 85% in test [3] (setting [6]) and 80.8% in test [3] (setting [7]). Also, in test [3] (H69AR cells + 2 uM doxorubicin), the differential viability (reversal) is -4.22% (inactive). In addition, the inhibition in test [4] is -7.2% (inactive); in test [5], -2.22% (inactive).

Consider `Cc1noc(C)c1C(=O)Nc1sc(C)c(C)c1C#N`, for which the viability in test [1] is 105% (inactive); in test [2], 95.5% (inactive); in test [3] (setting [6]), 75.2%; in test [3] (setting [7]), 95.5%. Moreover, in test [3] (H69AR cells + 2 uM doxorubicin), the differential viability (reversal) was 20.3% (inactive). Besides, the inhibition in test [4] was -1.97% (inactive); in test [5] it was 2.86% (inactive).

Source of the values: PubChem BioAssay.
